Results on 35 sequences are retold here after the EternaBench riboswitch data.

Data set [1] has as its system MS2 coat protein. In words: apparent Kd, MS2 coat protein; higher = weaker binding; RNA-MaP array; theophylline 2 mM where present. The method, boiled down: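 Apparent Kd: the median of filtered binding-curve fits from single clusters. Designs were transcribed on Illumina sequencing-chip clusters by stalled E. coli RNA polymerase and titrated with SNAP-549-labelled MS2 coat protein from 0.7 or 1.5 nM, doubling to 3 µM, in 100 mM Tris-HCl pH 7.5, 80 mM KCl, 4 mM MgCl2, BSA, DTT, yeast tRNA and Tween-20. Each series ran without and then with constant ligand, and green signal was normalised to red-channel RNA signal and control-cluster median Fmax.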

Data set [2] has as its system MS2 coat protein. As to the kind of experiment: apparent Kd, MS2 coat protein; higher = weaker binding; RNA-MaP array. The method, boiled down: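 The designed RNAs, transcribed from sequenced DNA templates on an Illumina sequencing chip, were incubated with fluorescently labeled MS2 coat protein at room temperature. Protein ranged from 1.5 nM to 3 μM, with 0.8–1.5 h incubation at the lowest and 10–20 min at the highest concentrations, in Tris-HCl pH 7.5 buffer with KCl, MgCl2, BSA, DTT, tRNA and Tween20, with or without input ligand. The median of per-cluster binding-curve fits gives the apparent Kd, and designs measured on fewer than 10 clusters were excluded.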

[3] abbreviates: designed as: ON switch for theophylline, no ligand.
Setting [4] is: ligand present: theophylline, designed as: ON switch for theophylline.
Setting [5] is: designed as: OFF switch for theophylline, no ligand.
Setting [6] is: ligand present: theophylline, designed as: OFF switch for theophylline.
Setting [7] is: designed as: ON switch for flavin mononucleotide, no ligand.
The mark [8] stands for this setting: ligand present: flavin mononucleotide, designed as: ON switch for flavin mononucleotide.
The mark [9] stands for this setting: designed as: OFF switch for flavin mononucleotide, no ligand.
Setting [10] is: ligand present: flavin mononucleotide, designed as: OFF switch for flavin mononucleotide.

As usually defined, the apparent Kd is a dissociation constant that holds for the conditions of the assay. For the sequence “GGUGGGACUUGUGAUACCAGCCCAAUUCGAAUCGAAUUGCACAUGAGGAUCACCCAUGUCGGCCCUUGGCAGCAUGAGUAUUUAU”, the “apparent Kd” value in data set [1] (setting [3]) turned out to be 312 nM; in data set [1] (setting [4]), 16.8 nM.

Regarding “UAUAUAGUGAUGGAUACCAGCAGAGAAAACGUUUAUCCUAACAUGAGGAUCACCCAUGUAUGCCCUUGGCAGCUGUUGUUAUAUA”, the “apparent Kd” value in data set [1] (setting [5]) amounted to 20.1 nM; in data set [1] (setting [6]), 28 nM.

Regarding “ACGUCACGUUUACUCGUGGUUUCGAUCGAUACCAGUAGCGAGAGUUACCCUUGGCAGCGACAUGAGGAUCACCCAUGUACGAAGA”, the figures for the “apparent Kd” value in data set [1] (setting [5]) and in data set [1] (setting [6]) were 13.5 nM and 18.4 nM, respectively.

For the sequence “ACGAUAGGACAUGAGGAUCACCCAUGUGAUACCAGCCUGGAAACAGGCCCUUGGCAGCACAAAUACUCCAGAAACCUAUCGAAAA”, the entries for the “apparent Kd” value in data set [1] (setting [5]) and in data set [1] (setting [6]) were 258 nM and 417 nM, respectively.

For the sequence “GAUGAACUAUAUGAUACCAGACAACAUGAGGAUCACCCAUGUGAUUGUCGUCCUCUGCCUGUCCCUUGGCAGCGUAUAGUUUAUC”, the “apparent Kd” value in data set [1] (setting [5]) turned out to be 33.8 nM; in data set [1] (setting [6]), 229 nM.

As to “GGGAAUGAACGUGAUACCAGAGAUCCGGUCUCCGUCAAUAUACAUGAGGAUCACCCAUGUCUCCCUUGGCAGCACCGUCAUCGGG”, the “apparent Kd” value worked out at 14.8 nM in data set [1] (setting [5]) and 23.4 nM in data set [1] (setting [6]).

For the sequence “UUAAAUGUGACGGAUACCAGCGUGUUGUAGAACAUGAGGAUCACCCAUGUAGUGAUCGAGCGCCCUUGGCAGCUGGUAUGUUUGA”, the “apparent Kd” value in data set [1] (setting [3]) was found to be 180 nM; in data set [1] (setting [4]), 532 nM.

Regarding “CUCCGAGGCUAUACUAUCCGCCUCAGUGAUACCAGAAUACCUAUAUUCCCUUGGCAGCAUCACAUGAGGAUCACCCAUGUGCCAU”, the “apparent Kd” value came out at 12.5 nM in data set [1] (setting [3]) and 15.2 nM in data set [1] (setting [4]).

Turning to “UUAGAUAUGACAGAUACCAGCGUGUUGUAGAACAUGAGGAUCACCCAUGUAGUGAUCGAGCGCCCUUGGCAGCUGGUGUGUUUGG”, the “apparent Kd” value in data set [1] (setting [3]) was 149 nM; in data set [1] (setting [4]), 440 nM.

In the case of “GGAUAGAUAGGAGAUACCAGAUACAUCAACAUGAGGAUCACCCAUGUGUCUGCACUAAGUGUCCCUUGGCAGCUCGGAGAUCUGA”, the “apparent Kd” value is 32.3 nM in data set [1] (setting [3]) and 20.5 nM in data set [1] (setting [4]).

Regarding “UAAAAUAAUAAUGAUACCAGCCCUCCCUCCCGGGACAUGAGGAUCACCCAUGUCUCUCCCGGCCCUUGGCAGCAUAAAUAAUAAU”, the “apparent Kd” value is 11.1 nM in data set [1] (setting [3]) and 14.2 nM in data set [1] (setting [4]).

For the sequence “ACAUGAAGAUUAAUCGUGGGCAUACUCGAUACCAGUAUUUUAACCUACCCUUGGCAGCGACAUGAGGAUCACCCAUGUGAGAUGA”, the “apparent Kd” value came to 21.6 nM in data set [1] (setting [5]) and 28.9 nM in data set [1] (setting [6]).

In the case of “GAGCUGAUGUAGAGAUUUUAUUUCUGAGAUACCAGUACAGAAAUGUACCCUUGGCAGCUCAGCUUUACAUGAGGAUCACCCAUGU”, the “apparent Kd” value is 17.2 nM in data set [1] (setting [5]) and 22.1 nM in data set [1] (setting [6]).

As for “AUAUGAUCAUAUGAUACCAGAAAUGGUAUUCCUUUGUUUCUUACAUGAGGAUCACCCAUGUUCCCUUGGCAGCAUAUGAUCAUAU”, the “apparent Kd” value came out at 187 nM in data set [1] (setting [5]) and 251 nM in data set [1] (setting [6]).

“AGUGUUAUAACUGAUACCAGACUCUCAUGUUUACAUGAGGAUCACCCAUGUUAUUUCUUUGUCCCUUGGCAGCAGAAUUUACACA”: the “apparent Kd” value in data set [1] (setting [3]) is 317 nM; in data set [1] (setting [4]), 49.3 nM.

With “GAGACAUGAGGAUCACCCAUGUUAGAUGAUACCAGUUAGAGAAGGAGCCCUUGGCAGCGUAAAUCUAGAGCCUAUGACGACAUGU”, the “apparent Kd” value in data set [1] (setting [3]) is 13.4 nM; in data set [1] (setting [4]) it was 14.2 nM.

As to “CCAUAUGUAACUGAUACCAGUGUACUGACAUGAGGAUCACCCAUGUUGGGUUUUGUUGUACACCCUUGGCAGCAGAAUCAUAUGG”, the figures for the “apparent Kd” value in data set [1] (setting [5]) and in data set [1] (setting [6]) were 62.4 nM and 80.4 nM, respectively.

As to “AUCUCAUAGAGUGAUACCAGACUACAUGAGGAUCACCCAUGUUACAUUUAAAUAUCAUUUGUCCCUUGGCAGCACAUGAAGUACA”, the “apparent Kd” value in data set [1] (setting [5]) was 28 nM; in data set [1] (setting [6]) it was 18 nM.

“AAUAUAAGUGUAAUUAUAUGUAUCUCUGAUACCAGACUCUCAUGUGUCCCUUGGCAGCAGUUACAUGAGGAUCACCCAUGUAUUA”: the “apparent Kd” value came out at 103 nM in data set [1] (setting [3]) and 31.9 nM in data set [1] (setting [4]).

Take “AGUGUUAUAACUGAUACCAGACCUUUGCUUAUACAUGAGGAUCACCCAUGUAAAAUGGCUGUCCCUUGGCAGCAGAGAAUACACA”: the “apparent Kd” value in data set [1] (setting [3]) turned out to be 46 nM; in data set [1] (setting [4]), 16.5 nM.

Regarding “UAUAAGGGUCAGAAGGCAGUGGCGCAGAAUGACUGAGGAUAUGAUAACCGGUAAUUUAACAUGAGGAUCACCCAUGUCUACAAC”, the results for the “apparent Kd” value in data set [2] (setting [7]) and in data set [2] (setting [8]) were 11.7 nM and 10.2 nM, respectively.

As for “UAGUAGUAAGGAUAUGCGGCACCGACGCCUCCGAACCGCGGGCAGAAGGUACAUGAGGAUCACCCAUGUGGGUA”, the “apparent Kd” value in data set [2] (setting [9]) came to 169 nM; in data set [2] (setting [10]) it was 116 nM.

With “ACGGCAUGGAAGAAGGAGUACAUGAGGAUCACCCAUGUAGGGUAGCGCGUCCACAUCCAAUAAGACUAGGAUAUUCUUGCAGAU”, the “apparent Kd” value was determined as 39.8 nM in data set [2] (setting [9]) and 83.2 nM in data set [2] (setting [10]).

Consider “GAUGCACAUGAGGAUCACCCAUGUCCUGAUACCAGAACGCGACUUUUCCCUUGGCAGCAGAAUUCACUUUUUUACAUUCAUACUG”, for which the results for the “apparent Kd” value in data set [2] (setting [3]) and in data set [2] (setting [4]) were 22.1 nM and 22.9 nM, respectively.

As for “GUGGGCUAGGAGAAGGACGAUCGAAGCCAUAUCGUAGGAUAUCCAUUAAGAUCCCGGACAUGAGGAUCACCCAUGUGGUGAUAG”, the “apparent Kd” value in data set [2] (setting [9]) worked out at 676 nM; in data set [2] (setting [10]) it was 414 nM.

Turning to “AUAUCUUCCACGGCCGCCACUGAAUGGUGCCCAAGGUCGAUCGCAGACAUGAGGAUCACCCAUGUCAGGACCGGGUGGUACUACG”, the “apparent Kd” value in data set [2] (designed as: OFF switch for tryptophan, no ligand) came to 14.7 nM; in data set [2] (ligand present: tryptophan, designed as: OFF switch for tryptophan), 33 nM.

As to “ACAUAUUCCAGAGGAUAUUGUGGUAUCCAGUUAAGGAGAUCUUACAUGAGGAUCACCCAUGUGGACAAGAAGGCUGAACGCUCC”, the “apparent Kd” value in data set [2] (setting [7]) is 21.6 nM; in data set [2] (setting [8]), 14.7 nM.

With “GCAUUAACAAAGGAUAUGCAUUUCGUCAAUGUAGCAGAAGGUUGUACAUGAGGAUCACCCAUGUGUGAUCGAAC”, the “apparent Kd” value in data set [2] (setting [9]) came to 26 nM; in data set [2] (setting [10]), 56.6 nM.

With “GCUGCCUGGACAUGAGGAUCACCCAUGUGGACAAUACUGGCUUAGGAUAUUUGAUUGAAGUUUGGAAAGAAGGAAGCAUACAGC”, the “apparent Kd” value in data set [2] (setting [9]) turned out to be 9.17 nM; in data set [2] (setting [10]), 8.14 nM.

With “UGGCCAGAACCUUUUGUGGCCACAUGAGGAUCACCCAUGUGCGAGGAUAUCCCAUCCGGUCCGGCGGAGAAGGCGCGUAUCGGC”, the results for the “apparent Kd” value in data set [2] (setting [7]) and in data set [2] (setting [8]) were 34.4 nM and 30.1 nM, respectively.

In the case of “GCGGUACAUGAGGAUCACCCAUGUGAUUUAACAGGUUUCAUCAGAAGGACUCACGGUUUGCGACAGUAGGAUAUGAAGGGUAAG”, the entries for the “apparent Kd” value in data set [2] (setting [7]) and in data set [2] (setting [8]) were 34.6 nM and 24.6 nM, respectively.

As to “UCAUUGAGAGUCAUCCAGCGUUAAUGGGAUACCAGAGUUCUUUUACUCCCUUGGCAGCCCGGAACAUGAGGAUCACCCAUGUCUG”, the “apparent Kd” value was 34.9 nM in data set [2] (setting [5]) and 80.8 nM in data set [2] (setting [6]).

For “GCUAAUCCAGGAGGAUAUAGGUUCUUUUCUACACAUGAGGAUCACCCAUGUGCAUCCCGGCGUACCUAGAAGGCCUGUCUAAAA”, the “apparent Kd” value in data set [2] (setting [7]) stood at 25.9 nM; in data set [2] (setting [8]), 15.5 nM.

On to “GACGAACAUGAGGAUCACCCAUGUUAACCGAUCACCACGUUCAGAAGGAGGGACAUAACGAGCACCUAGGAUAUGACCAAACAC”, for which the “apparent Kd” value in data set [2] (setting [7]) was determined as 24.2 nM; in data set [2] (setting [8]) it was 14.1 nM.

For “CAGUUACUGUAGAAGGAUAUCAUUAAUACGGAUAUAGGAUAUACUCCGGGUGGAAUCGUGAACAUGAGGAUCACCCAUGUUUCG”, the “apparent Kd” value is 10.2 nM in data set [2] (setting [9]) and 8.6 nM in data set [2] (setting [10]).
